Laboratory results published in ChEMBL document CHEMBL3862007, “Synthesis and antimicrobial activity of small cationic amphipathic aminobenzamide marine natural product mimics and evaluation of relevance against clinical isolates including ESBL-CARBA producing multi-resistant bacteria” (Bioorg Med Chem, 2016).

Tests used:
[1] = system: Staphylococcus aureus; assay: Antibacterial activity against Staphylococcus aureus ATCC 9144 after 48 hrs by microdilution method; format: functional; conditions: ATCC 9144, 48 h
[2] = Aqueous solubility of the compound; format: physicochemical; conditions: buffer
[3] = Hemolytic activity in human RBC at 64 ug/ml after 1 hr relative to control; format: ADME, cell-based, Erythrocyte; conditions: red blood cells (RBC), read-out: Activity
[4] = Selectivity index, ratio of hemolytic EC50 for human RBC to MIC for Staphylococcus aureus ATCC 9144
[5] = system: Escherichia coli; assay: Antibacterial activity against Escherichia coli ATCC 25922 after 48 hrs by microdilution method; format: functional; conditions: ATCC 25922, 48 h
[6] = system: Bacillus subtilis; assay: Antibacterial activity against Bacillus subtilis 168 ATCC 23857 after 48 hrs by microdilution method; format: functional; conditions: subsp. subtilis str. 168 ATCC 23857, 48 h
[7] = system: Corynebacterium glutamicum; assay: Antibacterial activity against Corynebacterium glutamicum ATCC 13032 after 48 hrs by microdilution method; format: functional; conditions: ATCC 13032, 48 h
[8] = Hemolytic activity in human RBC after 1 hr; format: ADME, cell-based; conditions: Erythrocyte
[9] = Antibacterial activity against methicillin-resistant Staphylococcus epidermidis RP62A CCUG 31568 (ATCC 35984) after 48 hrs by microdilution method; format: functional
How it was run: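 Broth microdilution MIC against the reference-strain panel. Compounds were supplied as HCl salts for aqueous solubility in the test medium. Precipitation in the test buffer is flagged at higher concentrations.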

[10] = system: Pseudomonas aeruginosa; assay: Antibacterial activity against Pseudomonas aeruginosa PAO1 DSM 19880 (ATCC 15692) after 48 hrs by microdilution method; format: functional
[11] = system: Acinetobacter baumannii; assay: Antibacterial activity against multi-drug resistant/OXA-23 producing Acinetobacter baumannii K47-42 after 24 hrs by microdilution method; format: functional; conditions: K47-42, 24 h
[12] = system: Pseudomonas aeruginosa; assay: Antibacterial activity against multi-drug resistant/VIM-2 producing Pseudomonas aeruginosa K34-7 after 24 hrs by microdilution method; format: functional; conditions: K34-7, 24 h
[13] = system: Staphylococcus aureus; assay: Antibacterial activity against methicillin resistant Staphylococcus aureus IHT 99040 after 24 hrs by microdilution method; format: functional; conditions: IHT 99040, 24 h
[14] = system: Enterococcus sp.; assay: Antibacterial activity against Enterococcus sp. clinical isolate after 24 hrs by microdilution method; format: functional
[15] = system: Acinetobacter baumannii; assay: Antibacterial activity against multi-drug resistant/OXA-23 producing Acinetobacter baumannii K44-35 after 24 hrs by microdilution method; format: functional; conditions: K44-35, 24 h
[16] = system: Escherichia coli; assay: Antibacterial activity against Escherichia coli clinical isolate after 24 hrs by microdilution method; format: functional
[17] = system: Enterococcus faecium; assay: Antibacterial activity against vancomycin-resistant Enterococcus faecium 50758899 after 24 hrs by microdilution method; format: functional; conditions: Enterococcus faecium, 50758899, 24 h
[18] = system: Enterococcus faecium; assay: Antibacterial activity against vancomycin-resistant Enterococcus faecium 50673722 after 24 hrs by microdilution method; format: functional; conditions: Enterococcus faecium, 50673722, 24 h
[19] = system: Escherichia coli; assay: Antibacterial activity against multi-drug resistant/IMP-26 producing Escherichia coli 50857972 after 24 hrs by microdilution method; format: functional; conditions: Escherichia coli, 50857972, 24 h
[20] = system: Escherichia coli; assay: Antibacterial activity against multi-drug resistant/OXA-48 producing Escherichia coli 50579417 after 24 hrs by microdilution method; format: functional; conditions: Escherichia coli, 50579417, 24 h
[21] = system: Staphylococcus aureus; assay: Antibacterial activity against Staphylococcus aureus clinical isolate after 24 hrs by microdilution method; format: functional
[22] = system: Pseudomonas aeruginosa; assay: Antibacterial activity against multi-drug resistant/NDM1 producing Pseudomonas aeruginosa 50692172 after 24 hrs by microdilution method; format: functional; conditions: Pseudomonas aeruginosa, 50692172, 24 h
[23] = system: Klebsiella pneumoniae; assay: Antibacterial activity against multi-drug resistant/NDM1 producing Klebsiella pneumoniae K66-45 after 24 hrs by microdilution method; format: functional; conditions: K66-45, 24 h
[24] = system: Pseudomonas aeruginosa; assay: Antibacterial activity against multi-drug resistant/VIM-4 producing Pseudomonas aeruginosa K34-73 after 24 hrs by microdilution method; format: functional; conditions: K34-73, 24 h
[25] = system: Enterococcus faecium; assay: Antibacterial activity against vancomycin-resistant Enterococcus faecium K36-18 after 24 hrs by microdilution method; format: functional; conditions: K36-18, 24 h
[26] = system: Klebsiella pneumoniae; assay: Antibacterial activity against multi-drug resistant/OXA-245 producing Klebsiella pneumoniae 50625602 after 24 hrs by microdilution method; format: functional; conditions: Klebsiella pneumoniae, 50625602, 24 h
[27] = system: Staphylococcus aureus; assay: Antibacterial activity against methicillin resistant Staphylococcus aureus clinical isolate 85/2082 after 24 hrs by microdilution method; format: functional; conditions: isolate 85/2082, 24 h
[28] = system: Pseudomonas aeruginosa; assay: Antibacterial activity against Pseudomonas aeruginosa clinical isolate after 24 hrs by microdilution method; format: functional
[29] = system: Klebsiella pneumoniae; assay: Antibacterial activity against multi-drug resistant/NDM1/OXA-181 producing Klebsiella pneumoniae 50531633 after 24 hrs by microdilution method; format: functional; conditions: Klebsiella pneumoniae, 50531633, 24 h
[30] = system: Klebsiella pneumoniae; assay: Antibacterial activity against multi-drug resistant/VIM1 producing Klebsiella pneumoniae 50667959 after 24 hrs by microdilution method; format: functional; conditions: Klebsiella pneumoniae, 50667959, 24 h
[31] = system: Staphylococcus aureus; assay: Antibacterial activity against methicillin resistant Staphylococcus aureus clinical isolate WIS after 24 hrs by microdilution method; format: functional
[32] = system: Acinetobacter baumannii; assay: Antibacterial activity against multi-drug resistant/OXA-24 producing Acinetobacter baumannii K55-13 after 24 hrs by microdilution method; format: functional; conditions: K55-13, 24 h
[33] = system: Escherichia coli; assay: Antibacterial activity against multi-drug resistant/NDM-1 producing Escherichia coli 50676002 after 24 hrs by microdilution method; format: functional; conditions: Escherichia coli, 50676002, 24 h
[34] = system: Escherichia coli; assay: Antibacterial activity against multi-drug resistant/NDM-1 producing Escherichia coli 50739822 after 24 hrs by microdilution method; format: functional; conditions: Escherichia coli, 50739822, 24 h
[35] = system: Klebsiella pneumoniae; assay: Antibacterial activity against multi-drug resistant/KPC-2 producing Klebsiella pneumoniae K47-25 after 24 hrs by microdilution method; format: functional; conditions: K47-25, 24 h
[36] = system: Enterococcus faecium; assay: Antibacterial activity against vancomycin-resistant Enterococcus faecium 50901530 after 24 hrs by microdilution method; format: functional; conditions: Enterococcus faecium, 50901530, 24 h
[37] = system: Staphylococcus aureus; assay: Antibacterial activity against methicillin resistant Staphylococcus aureus NCTC 10442 after 24 hrs by microdilution method; format: functional; conditions: NCTC 10442, 24 h
[38] = system: Acinetobacter baumannii; assay: Antibacterial activity against multi-drug resistant/OXA-23 producing Acinetobacter baumannii K63-58 after 24 hrs by microdilution method; format: functional; conditions: K63-58, 24 h
[39] = system: Staphylococcus aureus; assay: Antibacterial activity against methicillin resistant Staphylococcus aureus N315 after 24 hrs by microdilution method; format: functional; conditions: N315, 24 h
[40] = system: Acinetobacter baumannii; assay: Antibacterial activity against multi-drug resistant/OXA-58 producing Acinetobacter baumannii K12-21 after 24 hrs by microdilution method; format: functional; conditions: K12-21, 24 h
[41] = system: Enterococcus faecium; assay: Antibacterial activity against vancomycin-resistant Enterococcus faecium TUH50-22 after 24 hrs by microdilution method; format: functional; conditions: TUH50-22, 24 h
[42] = system: Pseudomonas aeruginosa; assay: Antibacterial activity against multi-drug resistant/VIM producing Pseudomonas aeruginosa 50692520 after 24 hrs by microdilution method; format: functional; conditions: Pseudomonas aeruginosa, 50692520, 24 h
[43] = system: Escherichia coli; assay: Antibacterial activity against multi-drug resistant/VIM-29 producing Escherichia coli 50639799 after 24 hrs by microdilution method; format: functional; conditions: Escherichia coli, 50639799, 24 h
[44] = system: Klebsiella pneumoniae; assay: Antibacterial activity against Klebsiella pneumoniae clinical isolate after 24 hrs by microdilution method; format: functional
[45] = system: Pseudomonas aeruginosa; assay: Antibacterial activity against multi-drug resistant/IMP-14 producing Pseudomonas aeruginosa K44-24 after 24 hrs by microdilution method; format: functional; conditions: K44-24, 24 h

SMILES: CC(C)(C)c1cc(C(=O)Nc2ccc(CC(=O)NCCNC(=N)N)cc2)cc(C(C)(C)C)c1.Cl
- MIC [1]: 4 µg/mL
- solubility [2]: Insoluble
- hemolysis at 1 h, 64 ug/ml [3]: 35%
- Selectivity Index [4]: > 16
- MIC [5]: 16 µg/mL
- MIC [6]: 4 µg/mL
- MIC [7]: 2 µg/mL
- EC50 [8]: > 64 µg/mL
- MIC [9]: 4 µg/mL
- MIC [10]: 16 µg/mL

SMILES: CC(C)(C)c1cc(C(=O)Nc2cccc(C(=O)NCCNC(=N)N)c2)cc(C(C)(C)C)c1.Cl
- MIC [1]: 4 µg/mL
- MIC [11]: 32 µg/mL
- MIC [12]: 16 µg/mL
- MIC [13]: > 8 µg/mL
- MIC [14]: 16 µg/mL
- MIC90 [14]: 8 µg/mL
- MIC [15]: 32 µg/mL
- MIC [16]: 16 µg/mL
- MIC90 [16]: 16 µg/mL
- MIC [17]: 8 µg/mL
- MIC [18]: 8 µg/mL
- MIC [19]: 16 µg/mL
- MIC [20]: 32 µg/mL
- Selectivity Index [4]: 9.3
- MIC [21]: 4 µg/mL
- MIC90 [21]: 4 µg/mL
- MIC [22]: 16 µg/mL
- MIC [23]: 16 µg/mL
- MIC [5]: 8 µg/mL
- MIC [6]: 4 µg/mL
- MIC [24]: > 32 µg/mL
- MIC [25]: 8 µg/mL
- MIC [26]: 16 µg/mL
- MIC [27]: 8 µg/mL
- MIC [7]: 2 µg/mL
- MIC [28]: 8 µg/mL
- MIC90 [28]: 16 µg/mL
- MIC [29]: 16 µg/mL
- MIC [30]: 16 µg/mL
- MIC [31]: 8 µg/mL
- MIC [32]: > 32 µg/mL
- MIC [33]: 16 µg/mL
- MIC [34]: 32 µg/mL
- MIC [35]: > 32 µg/mL
- EC50 [8]: 37 µg/mL
- MIC [36]: 8 µg/mL
- MIC [37]: 8 µg/mL
- MIC [9]: 4 µg/mL
- MIC [38]: 32 µg/mL
- MIC [39]: 8 µg/mL
- MIC [40]: 32 µg/mL
- MIC [41]: 8 µg/mL
- MIC [42]: 16 µg/mL
- MIC [43]: 16 µg/mL
- MIC [44]: 16 µg/mL
- MIC90 [44]: 16 µg/mL
- MIC [10]: 8 µg/mL
- MIC [45]: 16 µg/mL

SMILES: CC(C)(C)c1cc(C(=O)Nc2ccccc2C(=O)NCCNC(=N)N)cc(C(C)(C)C)c1.Cl
- MIC [1]: 1 µg/mL
- MIC [11]: 16 µg/mL
- MIC [12]: > 32 µg/mL
- MIC [13]: > 4 µg/mL
- MIC [14]: 8 µg/mL
- MIC90 [14]: 4 µg/mL
- MIC [15]: 16 µg/mL
- MIC [16]: 8 µg/mL
- MIC90 [16]: 8 µg/mL
- MIC [17]: 8 µg/mL
- MIC [18]: 8 µg/mL
- MIC [19]: 16 µg/mL
- MIC [20]: 32 µg/mL
- Selectivity Index [4]: 37
- MIC [21]: 2 µg/mL
- MIC90 [21]: 2 µg/mL
- MIC [22]: 32 µg/mL
- MIC [23]: 32 µg/mL
- MIC [5]: 8 µg/mL
- MIC [6]: 1 µg/mL
- MIC [24]: > 32 µg/mL
- MIC [25]: 8 µg/mL
- MIC [26]: 16 µg/mL
- MIC [27]: 4 µg/mL
- MIC [7]: 0.5 µg/mL
- MIC [28]: 16 µg/mL
- MIC90 [28]: 32 µg/mL
- MIC [29]: 16 µg/mL
- MIC [30]: 32 µg/mL
- MIC [31]: 4 µg/mL
- MIC [32]: 32 µg/mL
- MIC [33]: > 32 µg/mL
- MIC [34]: 32 µg/mL
- MIC [35]: 32 µg/mL
- EC50 [8]: 37 µg/mL
- MIC [36]: 4 µg/mL
- MIC [37]: 4 µg/mL
- MIC [9]: 2 µg/mL
- MIC [38]: 32 µg/mL
- MIC [39]: 4 µg/mL
- MIC [40]: 32 µg/mL
- MIC [41]: 4 µg/mL
- MIC [42]: 32 µg/mL
- MIC [43]: 16 µg/mL
- MIC [44]: 16 µg/mL
- MIC90 [44]: 16 µg/mL
- MIC [10]: 16 µg/mL
- MIC [45]: > 32 µg/mL
